Source: PubChem BioAssay
Most compounds without a hit are left out; they make up all but 4.5% or so of the library.
NF-kB neuron act = NF-kB expression increase, human neuronal cells. NF-kB reporter expression; stronger effect = higher value. fold change at 12.5 µM. 190,000 compounds, 1.6% hits; in the data active = fold change above about 3.3
STAT1 act = increases IFN-gamma driven STAT1 reporter signal. NIH 3T3 STAT1-luciferase reporter, luminescence; 100% = IFN-gamma alone, no compound. 200,000 compounds, 2.6% hits. AID 932. activation (% of control), % at 5.5 µM;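 active = activation above the screen-wide mean activation plus 3 SD, cut at about 130% in these data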;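 also: raw ratio to IFN-gamma control signal so 100% means no change and 0% no light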
APP 5'UTR act = activates APP 5'UTR luciferase reporter; 190,000 compounds, 1% hits; activation, % at 2 µM; AID 1276; SH-SY5Y APP 5'UTR luciferase reporter, luminescence; zero percent = DMSO vehicle wells;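 active = activation above a set limit, based on mean plus 3 SD of controls, cut at about 140% in these data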
PERK inhibitor = blocks human PERK kinase. CHO PERK-DD fusion, SEAP luminescence translation reporter. inhibition, % at 5.6 µM. Q9NZJ5. AID 1416. 220,000 compounds, 0.17% hits;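 active = inhibition above the mean inhibition of all tested compounds plus 3 SD, set separately per screening campaign, cut at about 2.9% in these data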;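 also: PERK kinase domain activated by AP20187 dimerizer at 100 nM; 0% = DMSO with dimerizer and 100% = rapamycin at 8.4 µM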
Target sequence (Q9NZJ5 whole entry, looked up, the tested form may be a part): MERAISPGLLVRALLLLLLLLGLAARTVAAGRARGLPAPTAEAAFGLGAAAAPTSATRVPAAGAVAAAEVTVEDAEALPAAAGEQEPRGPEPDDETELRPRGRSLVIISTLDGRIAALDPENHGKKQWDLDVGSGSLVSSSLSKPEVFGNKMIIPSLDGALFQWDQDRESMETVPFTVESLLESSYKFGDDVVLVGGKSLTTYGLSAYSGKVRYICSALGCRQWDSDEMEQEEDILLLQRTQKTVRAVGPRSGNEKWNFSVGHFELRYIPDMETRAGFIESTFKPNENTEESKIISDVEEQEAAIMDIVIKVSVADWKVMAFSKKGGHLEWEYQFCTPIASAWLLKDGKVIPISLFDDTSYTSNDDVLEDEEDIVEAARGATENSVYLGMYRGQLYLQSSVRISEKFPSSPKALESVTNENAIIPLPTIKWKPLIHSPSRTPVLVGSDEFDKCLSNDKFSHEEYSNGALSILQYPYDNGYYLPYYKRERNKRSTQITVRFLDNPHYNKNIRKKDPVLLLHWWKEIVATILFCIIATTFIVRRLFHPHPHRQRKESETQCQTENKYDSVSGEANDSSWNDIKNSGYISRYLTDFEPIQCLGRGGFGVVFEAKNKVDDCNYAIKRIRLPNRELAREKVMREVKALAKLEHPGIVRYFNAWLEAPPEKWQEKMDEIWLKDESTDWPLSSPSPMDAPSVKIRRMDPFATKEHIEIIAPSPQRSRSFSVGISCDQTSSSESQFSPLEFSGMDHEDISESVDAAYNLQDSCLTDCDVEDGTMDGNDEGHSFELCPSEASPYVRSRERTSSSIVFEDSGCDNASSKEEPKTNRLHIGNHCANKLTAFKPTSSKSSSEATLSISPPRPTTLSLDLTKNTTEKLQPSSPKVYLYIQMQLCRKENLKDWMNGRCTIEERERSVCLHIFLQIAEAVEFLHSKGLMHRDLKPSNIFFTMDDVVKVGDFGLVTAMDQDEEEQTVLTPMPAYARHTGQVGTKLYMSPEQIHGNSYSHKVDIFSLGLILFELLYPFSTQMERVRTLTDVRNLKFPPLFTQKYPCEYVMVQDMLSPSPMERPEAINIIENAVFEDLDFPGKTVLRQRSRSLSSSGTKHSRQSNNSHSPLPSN
AHR activator = activators of human aryl hydrocarbon receptor | AHR-responsive luciferase reporter cells, luminescence | activation, % at 5 µM | 320,000 compounds, 2.5% hits | AID 2796; in the data active = activation above about 47%;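 also: 0% = vehicle wells and 100% = reference agonist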
Mdm2 ligase inh = blocks human Mdm2 ubiquitin ligase activity. 210,000 compounds, 0.11% hits. signal enhancement, % at 5 µM. Q00987. cell-based MDM2 ubiquitination luciferase reporter, 2 h; 0 = plate control, 100 = twice control, blank-subtracted. AID 1230;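 active = signal enhancement of 30% or more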;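 also: luminescence tracks abundance of the self-degrading MDM2-luciferase fusion protein; higher signal means inhibition of MDM2 E3 ligase activity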
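Timing – 2 h compound exposure at 37 °C · Assay system – mammalian cells stably expressing self-ubiquitinating, self-degrading MDM2 E3–luciferase fusion · Amount – 2000 cells seeded into each well · Measure – % luminescence enhancement versus blank-corrected plate control mean · Measured by – SteadyLite luminescence, 15 min reagent step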
The depositor's hits bear a star; x = not tested or not shown.

SMILES	NF-kB neuron act	STAT1 act	APP 5'UTR act	PERK inhibitor	AHR activator	Mdm2 ligase inh
COc1cccc2c1oc1c(SCc3nc4ccccc4[nH]3)nc(C)nc12	x	x	x	x	58.6*	x
NS(=O)(=O)c1ccc(N/N=C/c2ccc3c(c2)OCO3)c([N+](=O)[O-])c1	1.34	114.7	9.1	0.8	113.9*	-13.4
CCOc1cc(N2CCOCC2)c(OCC)cc1NC(=O)Cn1[nH]c(=O)c2ccccc2c1=O	0.87	100.9	6.3	1.6	5.3	-1.9
CC(Cc1ccccc1)NC(=O)/C=C/c1ccc([N+](=O)[O-])cc1 (stereo not drawn)	1.09	91.3	4.8	-0.1	4.3	-10.3
CC(C)c1ccc(OCc2cccc(C(=O)N/N=C/c3cccnc3)c2)cc1	2.01	66.3	102.9	-0.4	-1.9	33.5*
COCCn1nnnc1C(c1ccccc1OC)N1CCN(c2ccccc2)CC1 (stereo not drawn)	1.14	97.4	-6.6	-1.3	66.9*	5.0
COc1ccccc1CN1[C@@H](CC(C)=O)c2cc(C(F)(F)F)ccc2S1(=O)=O	x	x	x	x	2.9	x
COCCCn1nnnc1SCC(=O)Nc1ccc2c(c1)OCCO2	1.38	95.7	9.4	0.2	11.1	-17.2
O=c1oc2ccccc2cc1-c1nc(-c2ccccc2)no1	4.12*	144.6*	75.8	0.4	0.7	-63.8
COc1cccc(/C=N/Nc2snc(SC)c2C#N)c1O	1.25	83.7	60.2	-0.2	38.6	-25.4
O=C(O)c1ccc(-c2ccc(-c3ccccc3)cc2)s1	x	x	x	x	-6.6	x
COCCn1nnnc1CN(Cc1ccco1)Cc1cc2cc3c(cc2[nH]c1=O)OCO3	1.01	98.1	12.3	0.8	71.9*	-6.4
O=[N+]([O-])c1ccc(Nc2nc(N/N=C/c3cccc(F)c3)nc(N3CCCC3)n2)cc1	0.58	104.3	-24.7	0.2	145.4*	-19.5
O=C(CSc1nnc(-c2cccs2)o1)c1cccs1	2.77	140.9*	100.4	0.6	3.9	-10.1
O=C1C=CN2CCCCC2CC1 (stereo not drawn)	x	x	x	x	0.9	x
CCCc1ccc(-c2ccc(C(=O)O)cc2)nc1	2.65	131.3*	91.5	0.4	-3.0	-52.2
O=C(/C=C/c1c(Cl)cccc1Cl)NCCCn1ccnc1	x	x	x	x	47.6*	x
COc1ccccc1N1CCN(c2ccc(-c3ccccc3)nn2)CC1	6.59*	111.7	-89.6	-0.8	-7.2	-56.0
CCn1nc(NC(=O)CC(C)C)c2cc3ccc(C)cc3nc21	x	x	x	x	41.0	x
COC(=O)c1ccc(N=NN2CCCCCC2)cc1	4.07*	137.1*	106.5	0.5	1.3	-14.4
Cc1[nH]n2c(=O)c3c(nc2c1-c1ccc(Cl)cc1)CCC3	1.51	104.1	41.7	0.3	1.5	7.2
COc1cccc(/C=C/C(=O)OCC(=O)c2ccc3c(c2)NC(=O)CO3)c1	x	x	x	x	0.3	x
O=C(/C=C/c1ccco1)c1ccc(O)cc1	3.32*	98.6	79.4	-0.1	-2.1	-18.4
COc1ccc(NC(=O)Nc2ccc(O)c3ccccc23)cc1	x	x	x	x	75.2*	x
CCOc1[nH]n(-c2ccccc2)c(=O)c1C=NCc1ccncc1	1.16	96.0	-48.9	-0.5	44.6	1.5
SMILES	NF-kB neuron act	STAT1 act	APP 5'UTR act	PERK inhibitor	AHR activator	Mdm2 ligase inh
CCN(CC)c1ccc(/C=N/NC(=S)NC)c(O)c1	5.86*	117.1	-13.1	0.2	2.5	x
COc1cc(C=O)ccc1OCc1ccccc1Br	1.67	116.0	23.9	1.8	12.0	-0.9
COc1ccc(C2C(C(=O)N3CCN(C)CC3)c3cc(OC)c(OC)cc3C(=O)N2C)cc1 (stereo not drawn)	0.91	100.2	10.5	0.8	-2.4	30.6*
CC(NC(=O)c1ccccc1NC(=O)CN1CCN(c2ccccc2O)CC1)c1ccccc1 (stereo not drawn)	x	x	x	x	6.6	x
O=C(NC1CC2CCCC(C1)N2C(=O)Nc1ccccc1Cl)C1CC1 (stereo not drawn)	x	x	x	x	0.0	x
CCOCC(=O)N1CCN(c2ccc([N+](=O)[O-])cc2)CC1	1.31	85.8	-15.2	0.8	-2.3	-6.9
CN(C)c1ccc(-c2noc(-c3ccccc3O)n2)cc1	1.51	97.1	144.0*	1.0	13.0	-78.5
CCN(CC(=O)Nc1c(F)cccc1F)C(=O)c1cc(C)oc1C	x	x	x	x	1.9	x
c1ccn(-c2ccc(-c3ccn[nH]3)cc2)c1	2.72	142.7*	86.8	1.8	6.9	-8.7
COc1ccc(NC(=O)C2(c3ccc(NC(=O)c4ccc(OC(C)=O)cc4)cc3)CCCC2)cc1	0.95	97.6	6.8	1.3	0.1	12.4
Cc1ccc(C)c(S(=O)(=O)N2CCCOC2CNC(=O)C(=O)NC2CCCC2)c1 (stereo not drawn)	x	x	x	x	2.9	x
Nc1nc2c(-c3ccc(Br)cc3)nnn2c2ccccc12	x	x	x	x	54.5*	x
Cc1cc(=O)oc2cc(OCC(O)Cn3ccnc3)ccc12 (stereo not drawn)	x	x	x	x	52.4*	x
COc1cccc(OCC(=O)NNC(=S)Nc2ccc(Cl)cc2Cl)c1	1.14	101.6	0.3	1.3	1.8	-6.1
Cn1c(=O)c(-c2ccccc2N)nc2ccccc21	1.12	95.5	-3.5	-0.1	41.0	-14.7
CCOC(=O)c1c(C)n(C)c2ccc(OC)c(NC(=O)CCN3CCC(Cc4ccccc4)CC3)c12	x	x	x	-2.4	65.8*	-5.5
O=C(CSc1nc(Nc2ccccc2)nc(N2CCOCC2)n1)Nc1ccccc1Cl	6.7*	98.2	-12.1	0.7	1.1	-17.5
Oc1ccc(Nc2nc(-c3ccccc3)nc3ccccc23)cc1	x	x	x	x	3.3	x
CCOC(=O)c1sc(NC(=O)C2C3C=CC(C3)C2C(=O)O)nc1C (stereo not drawn)	2.07	99.5	-9.8	3.4*	-0.7	-11.9
O=C(Nc1ccc(Cc2ccncc2)cc1)c1ccc([N+](=O)[O-])o1	x	x	x	x	-0.5	x
Cc1ccccc1NC(=O)c1ccc(C)c(S(=O)(=O)Nc2cccnc2)c1	x	x	x	x	-1.9	x
Cc1cccc2sc(NC(=O)c3ccc(Cl)s3)nc12	1.14	111.2	18.1	0.5	48.3*	-2.0
O=C1Nc2cc(Cl)c(Cl)cc2N(O)N1c1ccc(Cl)c(Cl)c1	1.41	91.6	8.7	0.2	57.4*	-4.4
Cc1ccc(C2=CC(c3cccs3)n3nnnc3N2)cc1 (stereo not drawn)	1.87	95.2	17.1	1.4	42.1	-24.3
C/C(CCC1CC(C)OC1=O)=N/Nc1nc(-c2ccccc2)cs1 (stereo not drawn)	1.61	107.8	-1.9	0.3	103.0*	5.4
Clc1ccc(-c2cn3cccnc3n2)cc1	2.31	133.1*	15.5	0.1	-10.4	-13.0
Cc1ccc(/C=C/C(=O)c2ccc(O)cc2)cc1	x	x	x	1.1	1.1	-13.8
COc1cc2sc3ccc(-c4ccc(CN5CCOCC5)cc4)cc3c(=O)c2cc1OC	x	x	x	x	51.5*	x
